Source: ChEMBL document CHEMBL5724801, “EUbOPEN Chemogenomics Library - Multiplex” (2024)
Several values for one entry are separate records, joined by “and”; a condition that tells them apart may be missing. Identical values can stand only once.

What was measured:
Fibroblast = experiment: Multiplex assay against human fibroblast; type: toxicity, cell-based
How it was run: (§1)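 At seeding, live cells were stained with Hoechst33342, BioTracker Green Microtubule Cytoskeleton Dye, MitoTracker Red and Annexin V Alexa Fluor 680. After compound addition they were imaged on a CQ1 microscope at 37°C and 5% CO2, and CellPathfinder machine-learning gating sorted them into Hoechst high-intensity objects or normal cells, with normal cells further split into healthy, pyknosed or fragmented nuclei and pyknosed cells into mitotic or apoptotic. Tubulin, mitochondrial-mass and membrane-permeability phenotypes are given as per cents of cells with healthy nuclei.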

U2OS = experiment: Multiplex assay against U2OS; type: toxicity, cell-based; conditions: human; how it was run: as §1
[1] = 24 h, 1 µM, compound concentration 1 uM
[2] = 24 h, 10 µM, compound concentration 10 uM
[3] = 48 h, 1 µM, compound concentration 1 uM
[4] = 48 h, 10 µM, compound concentration 10 uM
[5] = 12 h, 1 µM, compound concentration 1 uM
[6] = 12 h, 10 µM, compound concentration 10 uM

Q: `CSc1ccccc1N1CCN(CCCCCC(=O)NC2CCCc3ccccc32)CC1.Cl` (stereo not drawn) was tested. Which “Population Tubulin-Different-Phenotype (%)” value (Fibroblast; [1]) did it give?
A: 40% and 64%

Q: And the “Total Cell Count” value (Fibroblast; [1])?
A: 133 and 130

Q: And the “Population Apoptotic (%)” value (Fibroblast; [2])?
A: 90% and 66%

Q: What about the “Population Fragmented Nuclei (%)” value (Fibroblast; [2]) of the same compound?
A: 22% and 33%

Q: What about the “Population Healthy Nuclei (%)” value (Fibroblast; [2]) of the same compound?
A: 66% and 56%

Q: What about the “Population Hoechst High Intensity Objects (%)” value (Fibroblast; [2]) of the same compound?
A: 7% and 3%

Q: And the “Population Membrane Permeable-Phenotype (%)” value (Fibroblast; [2])?
A: 0%

Q: What about the “Population Mitochondria Different-Phenotype (%)” value (Fibroblast; [2]) of the same compound?
A: 81% and 51%

Q: What about the “Population Normal (%)” value (Fibroblast; [2]) of the same compound?
A: 92% and 96%

Q: And the “Population Pyknosed Nuclei (%)” value (Fibroblast; [2])?
A: 11% and 9%

Q: And the “Population Tubulin-Different-Phenotype (%)” value (Fibroblast; [2])?
A: 98% and 90%

Q: What about the “Total Cell Count” value (Fibroblast; [2]) of the same compound?
A: 211 and 258

Q: And the “Population Apoptotic (%)” value (Fibroblast; [3])?
A: 61% and 44%

Q: And the “Population Fragmented Nuclei (%)” value (Fibroblast; [3])?
A: 26% and 33%

Q: What about the “Population Healthy Nuclei (%)” value (Fibroblast; [3]) of the same compound?
A: 56% and 45%

Q: What about the “Population Hoechst High Intensity Objects (%)” value (Fibroblast; [3]) of the same compound?
A: 6% and 1%

Q: And the “Population Membrane Permeable-Phenotype (%)” value (Fibroblast; [3])?
A: 2% and 0%

Q: What about the “Population Mitochondria Different-Phenotype (%)” value (Fibroblast; [3]) of the same compound?
A: 17% and 12%

Q: And the “Population Mitotic Cells (%)” value (Fibroblast; [3])?
A: 38% and 56%

Q: What about the “Population Normal (%)” value (Fibroblast; [3]) of the same compound?
A: 93% and 98%

Q: What about the “Population Pyknosed Nuclei (%)” value (Fibroblast; [3]) of the same compound?
A: 17% and 20%

Q: What about the “Population Tubulin-Different-Phenotype (%)” value (Fibroblast; [3]) of the same compound?
A: 69% and 64%

Q: And the “Total Cell Count” value (Fibroblast; [3])?
A: 132 and 124

Q: What about the “Population Apoptotic (%)” value (Fibroblast; [4]) of the same compound?
A: 91% and 68%

Q: And the “Population Fragmented Nuclei (%)” value (Fibroblast; [4])?
A: 25% and 38%

Q: What about the “Population Healthy Nuclei (%)” value (Fibroblast; [4]) of the same compound?
A: 61% and 53%

Q: And the “Population Hoechst High Intensity Objects (%)” value (Fibroblast; [4])?
A: 8% and 4%

Q: What about the “Population Membrane Permeable-Phenotype (%)” value (Fibroblast; [4]) of the same compound?
A: 0% and 2%

Q: And the “Population Mitochondria Different-Phenotype (%)” value (Fibroblast; [4])?
A: 82% and 33%

Q: What about the “Population Normal (%)” value (Fibroblast; [4]) of the same compound?
A: 91% and 95%

Q: What about the “Population Pyknosed Nuclei (%)” value (Fibroblast; [4]) of the same compound?
A: 12% and 8%

Q: And the “Population Tubulin-Different-Phenotype (%)” value (Fibroblast; [4])?
A: 97% and 83%

Q: What about the “Total Cell Count” value (Fibroblast; [4]) of the same compound?
A: 195 and 281

Q: What about the “Population Apoptotic (%)” value (U2OS; [5]) of the same compound?
A: 62% and 36%

Q: And the “Population Fragmented Nuclei (%)” value (U2OS; [5])?
A: 22% and 24%

Q: What about the “Population Healthy Nuclei (%)” value (U2OS; [5]) of the same compound?
A: 61% and 63%

Q: What about the “Population Hoechst High Intensity Objects (%)” value (U2OS; [5]) of the same compound?
A: 9% and 3%

Q: And the “Population Membrane Permeable-Phenotype (%)” value (U2OS; [5])?
A: 73% and 51%

Q: And the “Population Mitochondria Different-Phenotype (%)” value (U2OS; [5])?
A: 71% and 85%

Q: What about the “Population Mitotic Cells (%)” value (U2OS; [5]) of the same compound?
A: 37% and 63%

Q: And the “Population Normal (%)” value (U2OS; [5])?
A: 90% and 96%

Q: And the “Population Pyknosed Nuclei (%)” value (U2OS; [5])?
A: 15% and 11%

Q: And the “Population Tubulin-Different-Phenotype (%)” value (U2OS; [5])?
A: 88% and 72%

Q: And the “Total Cell Count” value (U2OS; [5])?
A: 222 and 101

Q: And the “Population Apoptotic (%)” value (U2OS; [6])?
A: 70% and 84%

Q: What about the “Population Fragmented Nuclei (%)” value (U2OS; [6]) of the same compound?
A: 41% and 23%

Q: And the “Population Healthy Nuclei (%)” value (U2OS; [6])?
A: 39% and 55%

Q: And the “Population Hoechst High Intensity Objects (%)” value (U2OS; [6])?
A: 8% and 4%

Q: And the “Population Membrane Permeable-Phenotype (%)” value (U2OS; [6])?
A: 67% and 60%

Q: What about the “Population Mitochondria Different-Phenotype (%)” value (U2OS; [6]) of the same compound?
A: 90% and 92%

Q: And the “Population Mitotic Cells (%)” value (U2OS; [6])?
A: 29% and 16%

Q: What about the “Population Normal (%)” value (U2OS; [6]) of the same compound?
A: 91% and 95%

Q: And the “Population Pyknosed Nuclei (%)” value (U2OS; [6])?
A: 18% and 21%

Q: And the “Population Tubulin-Different-Phenotype (%)” value (U2OS; [6])?
A: 96% and 98%

Q: And the “Total Cell Count” value (U2OS; [6])?
A: 221 and 125

Q: What about the “Population Apoptotic (%)” value (U2OS; [1]) of the same compound?
A: 54% and 58%

Q: And the “Population Fragmented Nuclei (%)” value (U2OS; [1])?
A: 22% and 25%

Q: What about the “Population Healthy Nuclei (%)” value (U2OS; [1]) of the same compound?
A: 60% and 58%

Q: What about the “Population Hoechst High Intensity Objects (%)” value (U2OS; [1]) of the same compound?
A: 6% and 2%

Q: And the “Population Membrane Permeable-Phenotype (%)” value (U2OS; [1])?
A: 63% and 46%

Q: And the “Population Mitochondria Different-Phenotype (%)” value (U2OS; [1])?
A: 63% and 74%

Q: What about the “Population Mitotic Cells (%)” value (U2OS; [1]) of the same compound?
A: 45% and 41%

Q: And the “Population Normal (%)” value (U2OS; [1])?
A: 94% and 97%

Q: What about the “Population Pyknosed Nuclei (%)” value (U2OS; [1]) of the same compound?
A: 17% and 15%

Q: What about the “Population Tubulin-Different-Phenotype (%)” value (U2OS; [1]) of the same compound?
A: 75% and 63%

Q: What about the “Total Cell Count” value (U2OS; [1]) of the same compound?
A: 250 and 111

Q: What about the “Population Apoptotic (%)” value (U2OS; [2]) of the same compound?
A: 89% and 94%

Q: And the “Population Fragmented Nuclei (%)” value (U2OS; [2])?
A: 44% and 19%

Q: What about the “Population Healthy Nuclei (%)” value (U2OS; [2]) of the same compound?
A: 28% and 44%

Q: And the “Population Hoechst High Intensity Objects (%)” value (U2OS; [2])?
A: 6% and 10%

Q: And the “Population Membrane Permeable-Phenotype (%)” value (U2OS; [2])?
A: 79% and 90%

Q: What about the “Population Mitochondria Different-Phenotype (%)” value (U2OS; [2]) of the same compound?
A: 81% and 56%

Q: What about the “Population Mitotic Cells (%)” value (U2OS; [2]) of the same compound?
A: 10% and 5%

Q: And the “Population Normal (%)” value (U2OS; [2])?
A: 93% and 89%

Q: And the “Population Pyknosed Nuclei (%)” value (U2OS; [2])?
A: 26% and 37%

Q: What about the “Population Tubulin-Different-Phenotype (%)” value (U2OS; [2]) of the same compound?
A: 91% and 97%

Q: What about the “Total Cell Count” value (U2OS; [2]) of the same compound?
A: 219 and 112

Q: And the “Population Apoptotic (%)” value (U2OS; [3])?
A: 64% and 95%

Q: And the “Population Fragmented Nuclei (%)” value (U2OS; [3])?
A: 25% and 28%

Q: What about the “Population Healthy Nuclei (%)” value (U2OS; [3]) of the same compound?
A: 53% and 52%

Q: And the “Population Hoechst High Intensity Objects (%)” value (U2OS; [3])?
A: 8% and 5%

Q: What about the “Population Membrane Permeable-Phenotype (%)” value (U2OS; [3]) of the same compound?
A: 42% and 41%

Q: And the “Population Mitochondria Different-Phenotype (%)” value (U2OS; [3])?
A: 56% and 63%

Q: What about the “Population Normal (%)” value (U2OS; [3]) of the same compound?
A: 91% and 94%

Q: And the “Population Pyknosed Nuclei (%)” value (U2OS; [3])?
A: 21% and 18%

Q: And the “Population Tubulin-Different-Phenotype (%)” value (U2OS; [3])?
A: 50% and 44%

Q: What about the “Total Cell Count” value (U2OS; [3]) of the same compound?
A: 272 and 137

Q: And the “Population Apoptotic (%)” value (U2OS; [4])?
A: 98% and 100%

Q: What about the “Population Fragmented Nuclei (%)” value (U2OS; [4]) of the same compound?
A: 43% and 25%

Q: What about the “Population Healthy Nuclei (%)” value (U2OS; [4]) of the same compound?
A: 18% and 20%

Q: What about the “Population Hoechst High Intensity Objects (%)” value (U2OS; [4]) of the same compound?
A: 15% and 11%

Q: And the “Population Membrane Permeable-Phenotype (%)” value (U2OS; [4])?
A: 77% and 85%

Q: And the “Population Mitochondria Different-Phenotype (%)” value (U2OS; [4])?
A: 33% and 45%

Q: And the “Population Mitotic Cells (%)” value (U2OS; [4])?
A: 1% and 0%

Q: And the “Population Normal (%)” value (U2OS; [4])?
A: 84% and 88%

Q: And the “Population Pyknosed Nuclei (%)” value (U2OS; [4])?
A: 38% and 54%

Q: What about the “Population Tubulin-Different-Phenotype (%)” value (U2OS; [4]) of the same compound?
A: 75% and 95%

Q: What about the “Total Cell Count” value (U2OS; [4]) of the same compound?
A: 232 and 109
